In experiment [1] the target is T1, B2 bradykinin receptor (Cavia porcellus, UniProt O70526).
T1 sequence (O70526 whole entry): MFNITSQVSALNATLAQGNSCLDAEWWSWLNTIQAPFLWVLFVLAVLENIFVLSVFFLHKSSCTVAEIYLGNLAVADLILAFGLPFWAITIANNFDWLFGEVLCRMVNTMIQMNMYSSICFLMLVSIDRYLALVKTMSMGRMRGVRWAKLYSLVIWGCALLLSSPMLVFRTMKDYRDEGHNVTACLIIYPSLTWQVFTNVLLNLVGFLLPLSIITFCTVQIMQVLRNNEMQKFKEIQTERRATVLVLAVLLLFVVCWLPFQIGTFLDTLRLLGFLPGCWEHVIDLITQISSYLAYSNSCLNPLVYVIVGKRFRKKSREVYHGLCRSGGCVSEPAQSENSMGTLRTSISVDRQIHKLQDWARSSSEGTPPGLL
The experiment can be described thus: Antagonistic activity against Bradykinin receptor B2 of guinea pig ileum longitudinal smooth muscle. An outline of the steps: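 Guinea pig ileum longitudinal muscle-myenteric plexus strips in oxygenated (95% O2/5% CO2) Krebs with indomethacin, guanethidine (3 μM each), chlorpheniramine, atropine (1 μM each). Cumulative BK curves with thiorphan, bestatin, captopril (1 μM each); antagonist given 15 min before repeat curve at 1–10 μM. Contraction read-out; pA2 (dose ratio 2), mean ± SE of 4–15 experiments.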

Experiment [2] concerns the target T2, B1 bradykinin receptor (Rattus norvegicus, UniProt P97583).
T2 sequence (P97583 whole entry): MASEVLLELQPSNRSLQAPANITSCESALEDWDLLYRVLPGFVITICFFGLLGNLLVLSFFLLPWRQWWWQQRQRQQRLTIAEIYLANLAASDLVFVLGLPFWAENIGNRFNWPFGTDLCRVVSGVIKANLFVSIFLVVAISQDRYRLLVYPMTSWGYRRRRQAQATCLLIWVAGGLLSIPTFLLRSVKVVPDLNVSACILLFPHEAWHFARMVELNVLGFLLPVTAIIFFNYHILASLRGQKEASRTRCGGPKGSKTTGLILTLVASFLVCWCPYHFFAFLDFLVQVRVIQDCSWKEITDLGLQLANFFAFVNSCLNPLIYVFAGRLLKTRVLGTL
The experiment can be described thus: Antagonistic activity against Bradykinin receptor B1 of rat ileum longitudinal smooth muscle. The method, boiled down:
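Rat ileum longitudinal muscle-myenteric plexus strips in oxygenated (95% O2/5% CO2) Krebs with indomethacin, guanethidine (3 μM each), chlorpheniramine, atropine (1 μM each). Cumulative desArg9-BK curves with thiorphan, bestatin, captopril (1 μM each); antagonist given 15 min before repeat curve at 1–10 μM. Contraction read-out; pA2 (dose ratio 2), mean ± SE of 4–15 experiments.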

By Kd is commonly meant the concentration at which binding is half-saturated. Consider `N=C(N)NCCC[C@H](NC(=O)[C@H](CCCCN)NC(=O)[C@@H](N)CCCCN)C(=O)N1CCC[C@H]1C(=O)N1CC(O)C[C@H]1C(=O)NCC(=O)N[C@H](C(=O)N[C@@H](CO)C(=O)N[C@@H](C(=O)N1C(C(=O)O)C[C@@H]2CCCC[C@@H]21)C1Cc2ccccc2C1)C1Cc2ccccc2C1` (some centres undefined) [B-9858], for which the equilibrium dissociation constant (Kd) in experiment [1] came out at 3160 nM; in experiment [2] it was 7.94 nM.

With `N=C(N)NCCC[C@@H](N)C(=O)N[C@@H](CCCNC(=N)N)C(=O)N1CCC[C@H]1C(=O)N1CC(O)C[C@H]1C(=O)NCC(=O)N[C@H](C(=O)N[C@@H](CO)C(=O)N[C@@H](C(=O)N1C(C(=O)N[C@H](CCCNC(=N)N)C(=O)O)C[C@@H]2CCCC[C@@H]21)C1Cc2ccccc2C1)C1Cc2ccccc2C1` (some centres undefined) [B-9430], the Kd in experiment [1] is 6.31 nM; in experiment [2], 19.9 nM.

(Values after BindingDB's records for doi:10.1021/jm980495r (Institute of Mutagenesis and Differentiation, 1999).)
